From ChEMBL document CHEMBL1154441, “Chemotherapy of leishmaniasis part-VIII: synthesis and bioevaluation of novel chalcones” (2008)
The source made the active and inactive calls. The rule behind the calls is not given here.

Assays:
Assay type in all cases: functional
Leishmania donovani [1] = assay: Antileishmanial activity against Leishmania donovani MHOM/IN/Dd8 promastigotes assessed as inhibition of parasitic growth at 5 ug/ml after 72 hrs by luciferase activity-based luminescence assay
Summary of the method: (§1)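 Late-log luciferase-transfected L. donovani promastigotes (kept at 25 ± 1 °C in medium 199 + 10% FCS under G418) seeded at 5 × 10⁵ per well in medium 199; exposed 72 h to serial dilutions of compound in DMSO, with parallel DMSO dilutions as controls. Aliquot mixed 1:1 with Steady-Glo reagent; luminescence read as RLU and growth inhibition derived from luciferase signal.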

Leishmania donovani [2] = assay: Antileishmanial activity against Leishmania donovani MHOM/IN/Dd8 promastigotes assessed as inhibition of parasitic growth at 2 ug/ml after 72 hrs by luciferase activity-based luminescence assay; summary of the method: as §1
Leishmania donovani [3] = assay: Antileishmanial activity against Leishmania donovani MHOM/IN/Dd8 amastigotes infected in mouse J774A.1 cells assessed as inhibition of parasitic growth at 5 ug/ml after 24 hrs by luciferase activity-based luminescence assay; conditions: for Percent inhibition of intracellular amastigote growth at 5 µg/mL: J774.A1, 24 h, read-out: INH
Summary of the method: (§2)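 Macrophages seeded 5 × 10⁴ per well in RPMI-1640 + 10% FCS, 37 °C, CO₂; after 24 h infected with stationary-phase luciferase-expressing promastigotes (2.5 × 10⁵ per well) that transform to amastigotes. Medium replaced with compound in complete medium, incubated 37 °C for 24 h or more; then PBS added, mixed 1:1 with Steady-Glo, shaken 1–2 min, luminescence read to give growth inhibition.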

Leishmania donovani [4] = assay: Antileishmanial activity against Leishmania donovani MHOM/IN/Dd8 amastigotes infected in mouse J774A.1 cells assessed as inhibition of parasitic growth at 2 ug/ml after 24 hrs by luciferase activity-based luminescence assay; conditions: for percent inhibition of intracellular amastigote growth at 2 µg/mL: J774.A1, 24 h, read-out: INH; summary of the method: as §2

Row | SMILES | inhibition at 5 µg/mL (Leishmania donovani [1]) [%] | inhibition at 2 µg/mL (Leishmania donovani [2]) [%] | Percent inhibition of intracellular amastigote growth at 5 µg/mL (Leishmania donovani [3]) [%] | percent inhibition of intracellular amastigote growth at 2 µg/mL (Leishmania donovani [4]) [%] | Activity (Leishmania donovani [3]) | Activity (Leishmania donovani [4])
1 | CC1=CCCC(C)(C)C1CCC(=O)/C=C/c1ccc(Cl)cc1 (configuration not stated) | 100 | 100 | 93 | 88 |  | 
2 | COc1cc(/C=C/C(=O)CCC2C(C)=CCCC2(C)C)cc(OC)c1OC (configuration not stated) | 90 | 50 |  |  | inactive | inactive
3 | COc1ccc(/C=C/C(=O)CCC2C(C)=CCCC2(C)C)cc1 (configuration not stated) | 98 | 98 | 81 | 40 |  | 
4 | COc1ccc(/C=C/C(=O)CCC2C(C)=CCCC2(C)C)cc1OC (configuration not stated) | 100 | 100 | 95 | 79 |  | 
5 | CC1=CCCC(C)(C)C1CCC(=O)/C=C/c1ccc(CO)o1 (configuration not stated) | 93 | 65 |  |  | inactive | inactive
6 | CC1=CCCC(C)(C)C1CCC(=O)/C=C/c1ccc(OCc2ccccc2)cc1 (configuration not stated) | 100 | 61 |  |  | inactive | 
7 | CC1=CCCC(C)(C)C1CCC(=O)/C=C/c1ccc(O)cc1 (configuration not stated) | 100 | 76 |  |  | inactive | inactive
8 | CC1=CCCC(C)(C)C1CCC(=O)/C=C/c1cccc([N+](=O)[O-])c1 (configuration not stated) | 99 | 98 | 65 |  |  | 
9 | CC1=CCCC(C)(C)C1CCC(=O)/C=C/c1ccc([N+](=O)[O-])cc1 (configuration not stated) | 99 | 95 | 80 | 74 |  | 
10 | CC1=CCCC(C)(C)C1CCC(=O)/C=C/c1cccnc1 (configuration not stated) | 100 | 100 | 92 | 33 |  | 
11 | CC1=CCCC(C)(C)C1CCC(=O)/C=C/c1ccccc1[N+](=O)[O-] (configuration not stated) | 53 | 34 |  |  | inactive | inactive
